# Screening data deposited in PubChem by Johns Hopkins Ion Channel Center.
# RGS4 act: RGS4 potentiation or activation | HEK293 M3R/inducible RGS4, carbachol calcium flux Fluo4; active compounds read low | B-score at 10 µM | AID 463111 | 310,000 compounds, 0.92% hits;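 active means B-score of the integrated calcium signal more than 4 SD below the library mean, with starting fluorescence not abnormally high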;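 further: negative B-score means reduced calcium response which marks RGS4 activation or potentiation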
#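 Test system: HEK293 cells with stable M3R and inducible RGS4; also added: carbachol at ECmax as muscarinic agonist stimulus; schedule: dye loading 30 min 37 °C, buffer rest 30 min RT; technique: kinetic calcium fluorescence imaging with Fluo4-AM dye, 2 µM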
# RGS4 block: human RGS4 inhibition; HEK293 M3R/RGS4 inducible, Fluo-4 calcium flux; active compounds read high; triggered by carbachol at its EC20; 310,000 compounds, 0.45% hits; B-score at 10 µM;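 active means B-score, a plate-corrected calcium signal, over three deviations above library mean, with baseline fluorescence within five deviations of library mean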;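 further: RGS4 expression induced by doxycycline in cells with stable M3 receptor; B-score is computed from the integrated fluorescence ratio over baseline after carbachol; higher B-score means a larger calcium signal and so more RGS4 inhibition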
# Target sequence (P49798 whole entry, looked up): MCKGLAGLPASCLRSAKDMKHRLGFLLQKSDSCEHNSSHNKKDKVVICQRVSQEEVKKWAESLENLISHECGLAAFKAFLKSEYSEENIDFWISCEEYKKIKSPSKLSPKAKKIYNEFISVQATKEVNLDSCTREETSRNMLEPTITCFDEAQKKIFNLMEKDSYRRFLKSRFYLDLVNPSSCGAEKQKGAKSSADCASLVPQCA
# MrgX1 ag: activates human MrgX1 receptor signaling | MrgX1-HEK293 cells, Fluo-4 calcium fluorescence, agonist mode; active compounds read high | B-score at 10 µM | AID 588627 | Q96LB2 | 310,000 compounds, 0.44% hits;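 active means calcium response B-score plate-corrected fluorescence ratio at least 3 library SD, with starting fluorescence B-score inside 5 SD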
#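 Assay system: MrgX1-expressing HEK293 cells / Amount: fifteen thousand cells per well / Doses: test compound in the initial addition of three / Timing: cells plated overnight, dye loaded 0.5 h 37 °C, 0.5 h room temperature / Technique: kinetic calcium dye fluorescence, Fluo-4 NW / Control set: positive and negative controls per plate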
# MrgX1 antagonist: antagonists of human MrgX1 receptor; MRGX1-HEK293 calcium flux, Fluo-4, BAM8-22 antagonism; active compounds read low; B-score at 10 µM; 310,000 compounds, 1.3% hits; AID 588676;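 active means calcium-response B-score plate-corrected more than 3 library SD below zero, starting fluorescence within 5 deviations, no agonist response on first addition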;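 further: peak minus trough fluorescence over baseline after final BAM8-22 challenge near maximal dose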
# MrgX1 PAM: human MrgX1 positive allosteric modulation, primary screen; Q96LB2; MrgX1-HEK293, Fluo-4 calcium flux, FDSS; active compounds read high; B-score at 10 µM; 310,000 compounds, 0.63% hits;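 active means plate-corrected calcium response at least 3 library SD above typical, normal starting fluorescence, not activating the receptor alone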;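 further: compound read alongside a low EC10 to EC30 dose of BAM8-22 agonist; peak minus trough fluorescence over baseline measured at the second addition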
# RGS4 act valid: RGS4 activation, validation assay; shares compounds with RGS4 act; HEK293 M3R/RGS4 inducible, carbachol calcium flux Fluo4; inhibition, % at 10 µM; 1,100 compounds, 89% hits; AID 602282;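 active means inhibition above 3 SD of the buffer control wells, cut at about 41% in these data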;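 further: signal is the integrated peak-minus-minimum Fluo4 fluorescence over baseline ratio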
# M3R Ca counter: counter-screen for RGS4 activators: effect in non-induced cells. 1,100 compounds, 82% hits. HEK293 M3R non-induced RGS4, Fluo4 calcium flux; after carbachol challenge at its EC90. shares compounds with RGS4 act. AID 602283. inhibition, % at 10 µM;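 active means inhibition exceeding 3 SD of buffer-only control wells, cut at about 26% in these data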;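 further: percent drop in integrated peak-minus-baseline over baseline Fluo4 ratio after carbachol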
# Numbers without * were called inactive; i = inactive; nt = no result shown. Hits are enriched below; roughly 3.5% of the tested compounds scored in any of these assays.
SMILES,RGS4 act,RGS4 block,MrgX1 ag,MrgX1 antagonist,MrgX1 PAM,RGS4 act valid,M3R Ca counter
CC1CN(C(=O)c2ccc(NS(=O)(=O)c3ccc(F)cc3)cc2)CC(C)O1 (stereo not drawn),i,i,i,i,i,nt,nt
CCC(=O)OCC(=O)c1cc(C)n(-c2ccc(Br)cc2)c1C,i,i,i,i,i,nt,nt
CCc1[nH]nc2c1C1(C(=O)N(Cc3ccccc3)c3ccccc31)C(C#N)=C(N)O2 (stereo not drawn),i,i,i,i,i,nt,nt
Cc1c(NC(=O)Nc2ccc3c(c2)OCO3)cccc1[N+](=O)[O-],i,i,i,i,i,nt,nt
CCOC(=O)C1=C(Nc2ccc(Cl)cc2)OCC1=O,i,i,i,i,i,nt,nt
CN1CCN(Cc2cccc(Oc3ccc(Cl)cc3)c2)CC1,-11.6*,i,i,i,i,90.5*,37.8*
O=C(Nc1cc(C(F)(F)F)ccc1Cl)c1ccncc1,i,i,i,i,i,nt,nt
Cc1ccc(OCC(=O)Nc2ccc(CN3CCCCC3)cc2)c(C)c1,-9.88*,i,i,i,i,65.5*,83.8*
CCN(CC1CCCN(CCc2cccc(F)c2)C1)C(=O)c1cc2ccccc2o1 (stereo not drawn),-7.72*,i,i,i,i,78.0*,29.8*
CCN(CC)CCOC(=O)/C=C/c1ccccc1OC,i,i,i,i,i,nt,nt
OC1(C#CCCN2CCCCC2)c2ccccc2-c2ccccc21,-8.73*,i,i,i,i,92.0*,59.8*
CCN(CC)c1ccc(NC(=O)CNCc2ccccc2Cl)c(C)c1,i,i,i,i,i,nt,nt
CCc1nc(C)ccc1OCC(=O)N1CCc2c([nH]c3ccccc23)C1c1ccccn1 (stereo not drawn),i,i,i,i,i,nt,nt
COc1ccccc1/C=N/NC(=O)CC(=O)NCc1ccccc1,i,i,i,i,i,nt,nt
Cc1cccc(N2CCN(C(=O)c3ccc(Cl)c(NC4=NC5CS(=O)(=O)CC5S4)c3)CC2C)c1 (stereo not drawn),-8.53*,i,i,i,i,0.0,0.0
Cc1cc(NCCCO)n2nc(-c3cccs3)cc2n1,i,i,i,i,i,nt,nt
CC(C)(CC(=O)O)CC(=O)Nc1ccc2c(c1)ncn2CCc1ccccc1,i,i,i,i,i,nt,nt
CCCCC1=CC2=CC(=O)C(C)(OC(=O)CC)C(=O)C2=CN1CCc1ccccn1 (stereo not drawn),i,i,i,i,i,nt,nt
CCCCc1ccc(S(=O)(=O)NCCCN2CCCC2=O)cc1,i,i,i,i,i,nt,nt
Cc1ccc(NC(=S)N2CCC(c3ccccc3)C2)c(Cl)c1 (stereo not drawn),i,i,i,i,i,nt,nt
CCOC(=O)c1ccc(NC(=O)c2c(Cl)cc(C)nc2C)cc1,i,i,i,i,i,nt,nt
CCN(CC)CC#CCC(O)(c1ccccc1)c1ccccc1,-7.69*,i,i,i,i,90.0*,51.8*
CCOC(=O)Nc1ccc2c(c1)N(C(=O)C(C)N1CCCC1)c1ccccc1CC2 (stereo not drawn),-7.89*,i,i,i,i,85.5*,83.8*
CN(CC1CCCN(CCc2cccc(C(F)(F)F)c2)C1)C(=O)c1cc2ccccc2o1 (stereo not drawn),-11.7*,i,nt,nt,nt,92.0*,74.3*
CCCCOc1ccccc1Cn1c(=O)oc2ccc(C)cc21,-7.68*,i,i,i,i,91.5*,90.8*
c1ccc(COc2ccc(CNCc3cccnc3)cc2)cc1,-13.3*,i,i,i,i,84.5*,41.8*
CCc1ccccc1OCC(=O)Nc1ccc(S(N)(=O)=O)cc1,i,i,i,i,i,nt,nt
CCOc1ccc(N2C(=O)CC(Sc3ncccn3)C2=O)cc1 (stereo not drawn),i,i,i,i,i,nt,nt
O=C(NC1CC1)c1nc(Cn2cc([N+](=O)[O-])cn2)no1,i,i,i,i,i,nt,nt
